# Experimental data of several laboratories.
# Lines come from different studies, so protocols differ.
# Target: Dual specificity tyrosine-phosphorylation-regulated kinase 1B (DYRK1B, Homo sapiens, UniProt Q9Y463)
# Effect on: enzyme activity
# Mode: inhibitor
Compound,method,tested at,remaining activity [%]
COc1cc(Cl)c(C(=O)N[C@@H](CN[C@H]2CC[C@@H](N)CC2)Cc2ccc(C#N)cc2)cc1-c1ccc(CN[C@H](C)c2ccc(C)cc2)o1,,1 µM,101
Cc1cnc(NC2CCOCC2)nc1-n1cnc(C(=O)NC(CN)c2cc(F)cc(Cl)c2)c1 (centres unmarked),radiometric,1 µM,80
CC(C)(O)[C@H]1CC[C@H](Nc2ccc3ncc(-c4cccc(C(F)(F)F)c4)n3n2)CC1,,1 µM,15.3
O=C(Nc1cnn(-c2csc(C(=O)NC3COC3)c2)c1)Nc1c(F)cccc1Cl,,5 µM,82.8
O=C(O)c1ccc2c(c1)nc(NCCc1ccccc1)c1ccncc12,radiometric,1 µM,114
O=C(Nc1cnn(-c2csc(C(=O)NC3COC3)c2)c1)Nc1ccccc1Cl,,5 µM,87
Nc1ncnc2occ(-c3ccc(NC(=O)Nc4cc(C(F)(F)F)ccc4F)cc3)c12,,20 µM,80
O=C(O)c1ccc2c(c1)nc(Nc1ccc(Cl)cc1)c1ccncc12,radiometric,1 µM,65
